# Experimental data gathered from unrelated publications.
# Lines come from different studies, so protocols differ.
# PIK3CD: Phosphatidylinositol 4,5-bisphosphate 3-kinase catalytic subunit delta isoform (PIK3CD, Homo sapiens, UniProt O00329)
Structure (SMILES),target,test,conditions,quantity,value
C1=C/COCc2cc(ccc2OCCN2CCCC2)Nc2nccc(n2)-c2cccc(c2)COC/1,PIK3CD,binding,0.1 µM,remaining binding,30%
C=CC(=O)N1CCC([C@@H]2CCNc3c(C(N)=O)c(-c4ccc(Oc5ccccc5)cc4)nn32)CC1,PIK3CD,"enzyme activity, inhibitor",1 µM,inhibition,11%
CCCCC(=O)Nc1ccc(-c2ccc3ncn(CCC)c(=O)c3c2)cn1,PIK3CD,"binding, competition with immobilised ligand",0.5 µM,remaining binding,100%
C[C@H]1CC[C@H](n2c3cnccc3c3cnc(Nc4ccc5c(n4)CCN(C(=O)CO)C5)nc32)CC1,PIK3CD,cell-free assay,1 µM,remaining signal,87%
Cc1cc(O)c(-c2ccc([C@@H](C)CN(C)C)cc2)c2c1[nH]c(=O)c1sccc12,PIK3CD,"enzyme activity, inhibitor",0.1 µM,inhibition,-6.12%
C#Cc1cc(-c2cc(Nc3nc(N[C@@H](C)c4ccc(F)cn4)ncc3Cl)n[nH]2)ccc1C=O,PIK3CD,"enzyme activity, inhibitor",0.2 µM,inhibition,29.3%
COc1ccc2[nH]c3c4[nH]c5ccc(OC)cc5c4c4c(c3c2c1)C(=O)NC4=O,PIK3CD,binding,1 µM,remaining binding,64%
CO[C@@H]1[C@H](N(C)C(=O)c2ccccc2)C[C@H]2O[C@]1(C)n1c3ccccc3c3c4c(c5c6ccccc6n2c5c31)C(=O)NC4,PIK3CD,"enzyme activity, inhibitor",1 µM,inhibition,0%
CC(C)S(=O)(=O)c1ccc2nccc(Nc3ccc4sc(C5CCCC5)nc4c3)c2c1,"Phosphatidylinositol 4,5-bisphosphate 3-kinase catalytic subunit delta isoform, with p85 (PIK3CD, Homo sapiens, UniProt O00329)","enzyme activity, inhibitor",1 µM,activity vs control,91%
